Sampled rows, rich in hits. Any-hit rate of the full collection: about 3.7%.
hERG protect: hERG rescue from dofetilide block, primary screen, cell-based, CHO-hERG, FluxOR thallium flux, dofetilide IC70 | actives 0.51% (n = 310,000) | Voltage-gated inwardly rectifying potassium channel KCNH2 (Homo sapiens), Q12809 | activation (rescue from dofetilide block), less the hit threshold, % at 10 µM | dofetilide IC70 present;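 active = activation above the mean of controls blocked by dofetilide plus 5 SD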;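 also: thallium influx through hERG after potassium depolarization seen as dye fluorescence rise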
Kir21 inh: inhibitors of mouse Kir2.1 inward-rectifier potassium channel. B-score at 10 µM. actives 0.85% (n = 310,000). HEK293-Kir2.1, FluxOR thallium flux fluorescence; hits give low values. Inward rectifier potassium channel 2 (Mus musculus), P35561;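 active = fluorescence ratio B-score at or below minus 3 SD of library scores, with starting-brightness B-score within 2 SD, cut at about -4.2 in these data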;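 also: channel flux triggered by added potassium and thallium sulfate stimulus; B-score of peak minus minimum fluorescence over baseline after thallium stimulus; more negative B-score means stronger Kir2.1 block with less thallium influx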
Target sequence (P35561 whole entry, looked up): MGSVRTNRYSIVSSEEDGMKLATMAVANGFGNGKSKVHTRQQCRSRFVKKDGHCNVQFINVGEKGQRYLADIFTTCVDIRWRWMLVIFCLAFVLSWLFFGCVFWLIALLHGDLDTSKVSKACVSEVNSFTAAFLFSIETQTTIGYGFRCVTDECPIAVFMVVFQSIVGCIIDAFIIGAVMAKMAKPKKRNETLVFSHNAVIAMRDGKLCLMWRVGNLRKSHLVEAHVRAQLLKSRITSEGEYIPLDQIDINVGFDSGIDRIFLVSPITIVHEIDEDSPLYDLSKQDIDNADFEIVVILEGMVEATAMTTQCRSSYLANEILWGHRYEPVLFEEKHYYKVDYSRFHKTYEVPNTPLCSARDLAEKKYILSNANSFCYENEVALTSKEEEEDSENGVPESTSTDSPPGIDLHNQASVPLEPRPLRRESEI
KCNK9 inh: KCNK9 potassium channel inhibitors, primary screen, HEK293 cells, thallium flux; Potassium channel subfamily K member 9 (Homo sapiens), Q9NPC2; FluxOR thallium flux fluorescence; hits give low values; B-score at 10 µM; actives 1.2% (n = 310,000); AID 488922, 2010;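 active = ratio B-score over 3 SD below the library mean, with starting fluorescence within 5 SD of its mean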;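 also: negative B-score means less thallium flux so channel inhibition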
KCNQ1 act: potentiators or activators of KCNQ1 channel, primary screen, cell-based, thallium flux, high-throughput | Potassium voltage-gated channel subfamily KQT member 1 (Homo sapiens), P51787 | CHO-K1 KCNQ1, thallium flux FluxOR fluorescence; hits give high values | B-score at 10 µM | actives 0.35% (n = 310,000) | AID 2648, 2010;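 active = fluorescence ratio B-score, a plate-corrected score, at least three library SD, with initial intensity B-score within 5 SD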
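assay system = CHO-K1 cells stably expressing KCNQ1 | medium = assay buffer, equal DMSO in all wells | timing = 37 °C overnight plating, 90-min dark dye load, 20-min compound pretreatment | measured by = kinetic FluxOR thallium fluorescence, 10-s 1-Hz baseline, 110-s post-stimulus read | measure = fluorescence change relative to baseline, converted to B score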
KCNK3 inh: human KCNK3 channel inhibitors, primary screen, CHO cells, FluxOR thallium flux, B-score; actives 0.84% (n = 340,000); AID 602410, 2012; FluxOR fluorescence; hits give low values; Potassium channel subfamily K member 3 (Homo sapiens), O14649; B-score at 10 µM;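 active = B-score under library mean minus 4 SD, starting fluorescence ratio at most library mean plus 5 SD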;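 also: more negative B-score means stronger inhibition of thallium flux through KCNK3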
KCNQ1 block: inhibitors of human KCNQ1 channel, primary screen, cell-based, thallium flux, high-throughput; actives 1.3% (n = 310,000); CHO-K1 KCNQ1, FluxOR thallium flux fluorescence; hits give high values; B-score at 10 µM; Potassium voltage-gated channel subfamily KQT member 1 (Homo sapiens), P51787;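 active = compounds whose thallium flux B-score, printed positive for inhibition, exceeds three library SD while starting fluorescence stays within three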;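 also: channel opened by potassium depolarization with thallium stimulus after 20 min compound exposure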
The depositor's hits bear a star.

Results for CCOC(=O)C1(Cc2ccc(Cl)cc2)CCN(C(C)Cc2ccc(O)c(OC)c2)CC1 (stereo unspecified) ?
hERG protect: -16.2; Kir21 inh: -0.96; KCNK9 inh: inactive; KCNQ1 act: inactive; KCNK3 inh: inactive; KCNQ1 block: 13*

Results for Cc1oc2cc(Br)c(O)c(Br)c2c1-c1ccccc1 ?
hERG protect: -6.8; Kir21 inh: 0.11; KCNK9 inh: inactive; KCNQ1 act: inactive; KCNK3 inh: inactive; KCNQ1 block: inactive

How did COc1ccccc1NC(=O)CSc1nc(=O)n(Cc2ccncc2)c2c1CCCC2 do in these assays?
hERG protect: -9.7; Kir21 inh: -1.2; KCNK9 inh: inactive; KCNQ1 act: inactive; KCNK3 inh: inactive; KCNQ1 block: inactive

How did CCOc1ccccc1NC(=O)c1cccc(NC(=O)C(C)C)c1 do in these assays?
hERG protect: -16.8; Kir21 inh: -0.62; KCNK9 inh: inactive; KCNQ1 act: inactive; KCNK3 inh: inactive; KCNQ1 block: inactive

How did Cc1c(Cl)cccc1NC(=O)c1ccc(-n2ccnc2)nc1 do in these assays?
hERG protect: -12.0; Kir21 inh: 1.72; KCNK9 inh: inactive; KCNQ1 act: inactive; KCNK3 inh: inactive; KCNQ1 block: inactive

How did Oc1cccc(C=NN=C2c3ccccc3-c3ccccc32)c1 do in these assays?
KCNK3 inh: -9.04*

Results for CC(=O)Nc1ccc(NC(=O)C2CCCCN2S(=O)(=O)c2ccc(C(C)(C)C)cc2)cc1 (stereo unspecified) ?
hERG protect: -14.0; Kir21 inh: 1.02; KCNK9 inh: inactive; KCNQ1 act: inactive; KCNK3 inh: inactive; KCNQ1 block: inactive

What do the screens show for `N#Cc1cccc(C#N)c1Oc1ccc(N)cc1`?
hERG protect: -4.2; Kir21 inh: -0.24; KCNK9 inh: -6.82*; KCNQ1 act: inactive; KCNK3 inh: inactive; KCNQ1 block: inactive

What do the screens show for `O=C(NCCN1CCOCC1)c1cn(-c2ccccc2)nc1-c1cccs1`?
hERG protect: -13.6; Kir21 inh: 2.42; KCNK9 inh: inactive; KCNQ1 act: inactive; KCNK3 inh: inactive; KCNQ1 block: inactive

Results for COc1ccc(-c2c(C#N)c(SCc3c(C)noc3C)nc3c2C(=O)CC(C)(C)C3)cc1 ?
hERG protect: -6.1; Kir21 inh: -0.45; KCNK9 inh: inactive; KCNQ1 act: inactive; KCNK3 inh: inactive; KCNQ1 block: inactive

Results for COc1cccc(NC(=O)CNS(=O)(=O)c2ccc(Cl)cc2)c1 ?
hERG protect: -12.6; Kir21 inh: -4.24*; KCNK9 inh: inactive; KCNQ1 act: inactive; KCNK3 inh: inactive; KCNQ1 block: inactive

How did COc1cc(CNCCc2c[nH]c3ccccc23)ccc1OCc1ccccc1F do in these assays?
hERG protect: -27.2; Kir21 inh: -8.18*; KCNK9 inh: inactive; KCNQ1 act: inactive; KCNK3 inh: inactive; KCNQ1 block: inactive

How did O=C(C[C@@H]1C/C=C\CC[C@@H](Cc2ccc(F)cc2)C(=O)OC[C@@H](Cc2ccccc2)NC1=O)NCCO do in these assays?
KCNK3 inh: inactive

What do the screens show for `COc1ccc(Cl)cc1NC(=S)NCCC(c1ccccc1)c1ccccc1`?
hERG protect: -11.2; Kir21 inh: -3.5; KCNK9 inh: -8.07*; KCNQ1 act: inactive; KCNK3 inh: inactive; KCNQ1 block: inactive

How did COc1ccc(C2=NN(c3ccccc3)C(=O)/C2=C\c2ccc(O)c(OC)c2)cc1 do in these assays?
hERG protect: -3.8; Kir21 inh: 0.63; KCNK9 inh: inactive; KCNQ1 act: inactive; KCNK3 inh: inactive; KCNQ1 block: 11*

How did CCCCNCCOCCOc1ccccc1-c1ccccc1 do in these assays?
hERG protect: -3.0; Kir21 inh: -10.3*; KCNK9 inh: inactive; KCNQ1 act: inactive; KCNK3 inh: inactive; KCNQ1 block: inactive
